ChEMBL document CHEMBL1156742, “Fluorinated rhodacyanine (SJL-01) possessing high efficacy for visceral leishmaniasis (VL)” (J Med Chem, 2010)

How the values were obtained:
[1] = Selectivity ratio of IC50 for rat L6 cells to IC50 for Leishmania donovani MHOM/ET/67/L82; format: ADME, cell-based; conditions: for selectivity ratio: L6 cells, read-out: Ratio IC50; for Ratio IC50: l6
Summary of the method: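 Ratio of the L-6 cytotoxicity IC50 to the IC50 against axenic L. donovani amastigotes.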

[2] = system: L6; assay: Cytotoxicity against rat L6 cells after 72 hrs by Alamar blue assay; format: cell-based
Summary of the method: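 L-6 myoblasts were grown in RPMI 1640 with L-glutamine and 10% FBS at 37 °C, 5% CO2, seeded at 4×10^4 cells/well. After 24 h they were given serial drug dilutions for 72 h. Alamar blue was added for 2 h, and fluorescence read at ex 536/em 588 nm to give IC50.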

[3] = system: Leishmania donovani; assay: Antileishmanial activity against Leishmania donovani MHOM/ET/67/L82 amastigotes infected in syrian golden hamster spleen after 72 hrs; format: functional, organism-based
Summary of the method: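 Hamster-maintained spleen amastigotes were grown axenically at 37 °C, 5% CO2 in Cunningham SM medium, pH 5.4, with 10% FBS. 10^5 amastigotes per well were exposed to serial drug dilutions for 72 h. Alamar blue (resazurin) was added for 2 h more, and fluorescence read at ex 536/em 588 nm. IC50 was taken from the sigmoidal inhibition curve versus control.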

[4] = system: Leishmania donovani; assay: Antileishmanial activity against Leishmania donovani MHOM/ET/67/HU3 infected in BALB/c mouse at 50 mg/kg, ip for 5 days from day 7 postinfection measured after 14 days by Giemsa staining; format: functional; conditions: MHOM/ET/67/HU3, ip, route intraperitoneal
Summary of the method: (§1)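 Female SPF BALB/c mice (6-8 weeks, ~20 g) infected iv via tail vein on day 0 with 1.5×10^7 hamster-spleen-derived amastigotes. Groups of five mice were treated once daily starting day 7. On day 14 the livers were weighed and Giemsa-stained smears prepared. Amastigotes were counted per 500 liver cells and expressed as amastigotes per liver cell × mg liver. % inhibition was calculated versus untreated mice.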

[5] = system: Leishmania donovani; assay: Antileishmanial activity against Leishmania donovani MHOM/ET/67/L82 infected in NMRI mouse macrophage assessed as reduction in parasite burden after 4 days by Giemsa staining; conditions: MHOM/ET/67/L82, 4 days
[6] = system: Leishmania donovani; assay: Antileishmanial activity against Leishmania donovani MHOM/ET/67/HU3 infected in BALB/c mouse at 0.2 mg/kg, iv for 5 days from day 7 postinfection measured after 14 days by Giemsa staining; format: functional; summary of the method: as §1
[7] = system: Leishmania donovani; assay: Antileishmanial activity against Leishmania donovani MHOM/ET/67/HU3 infected in BALB/c mouse at 1.3 mg/kg, iv for 5 days from day 7 postinfection measured after 14 days by Giemsa staining; format: functional; summary of the method: as §1
[8] = system: Leishmania donovani; assay: Antileishmanial activity against Leishmania donovani MHOM/ET/67/HU3 infected in BALB/c mouse at 4.1 mg/kg, iv for 5 days from day 7 postinfection measured after 14 days by Giemsa staining; format: functional; summary of the method: as §1
[9] = system: Leishmania donovani; assay: Antileishmanial activity against Leishmania donovani MHOM/ET/67/HU3 infected in BALB/c mouse at 12.5 mg/kg, iv for 5 days from day 7 postinfection measured after 14 days by Giemsa staining; format: functional; summary of the method: as §1
[10] = system: Leishmania donovani; assay: Antileishmanial activity against Leishmania donovani MHOM/ET/67/HU3 infected in BALB/c mouse at 1.5 mg/kg, iv for 3 days from day 7 postinfection measured after 14 days by Giemsa staining; format: functional; summary of the method: as §1
[11] = system: Leishmania donovani; assay: Antileishmanial activity against Leishmania donovani MHOM/ET/67/HU3 infected in BALB/c mouse at 0.5 mg/kg, iv for 3 days from day 7 postinfection measured after 14 days by Giemsa staining; format: functional; summary of the method: as §1
[12] = system: Leishmania donovani; assay: Antileishmanial activity against Leishmania donovani MHOM/ET/67/HU3 infected in BALB/c mouse at 2 mg/kg, iv for 5 days from day 7 postinfection measured after 14 days by Giemsa staining; format: functional; summary of the method: as §1
[13] = system: Leishmania donovani; assay: Antileishmanial activity against Leishmania donovani MHOM/ET/67/HU3 infected in BALB/c mouse at 50 mg/kg, po for 5 days from day 7 postinfection measured after 14 days by Giemsa staining; format: functional; summary of the method: as §1
[14] = system: Leishmania donovani; assay: Antileishmanial activity against Leishmania donovani MHOM/ET/67/HU3 infected in BALB/c mouse at 15 mg/kg, sc for 5 days from day 7 postinfection measured after 14 days by Giemsa staining; format: functional, organism-based; set-up: dose 15 mg/kg; summary of the method: as §1
[15] = Leishmania donovani, MHOM/ET/67/L82, Spleen, 72 h

IC50 [3, 15]	Molecule	selectivity ratio [1]	IC50 ([2]; Rattus norvegicus, L6, 72 h)	further results
11600 nM	CN1/C(=C/C=c2\s/c(=C\c3sc4ccc(F)cc4[n+]3C)n(CCO)c2=O)Sc2ccccc21	> 15	> 169000 nM	–
28 nM	CCN1C(=O)/C(=C/C=C2\Sc3ccccc3N2C)S/C1=N\c1sc2ccc(Cl)cc2[n+]1C	757	21200 nM	inhibition in vivo at 50 mg/kg [4]: 18.2%; IC50 [5]: 80 nM
52 nM	CCN1C(=O)/C(=C/C=C2\Sc3ccccc3N2C)S/C1=N\c1sc2ccccc2[n+]1C	2990	156000 nM	IC50 [5]: 4690 nM
182 nM	CCn1c(=O)/c(=C/N=c2\scc(C)n2C)s/c1=C\c1sc2ccc(F)cc2[n+]1C	91	16500 nM	–
690 nM	CCCN1C=CC=c2o/c(=C/C=c3\s/c(=C\c4sc5ccccc5[n+]4C)n(CC)c3=O)nc21	2	1440 nM	–
129 nM	CCn1c(=O)/c(=C/N=c2n(C)c3ccccc3n2C)s/c1=C\c1sc2ccc(F)cc2[n+]1C	627	80900 nM	–
677 nM	CCn1c(=O)/c(=C/C=c2\nc3c(o2)=CC=CN3C)s/c1=C\c1sc2ccccc2[n+]1C	40	27200 nM	–
–	CCn1c(=O)/c(=C/C=C2\Sc3ccccc3N2C)s/c1=C\c1sc2ccc(F)cc2[n+]1C.O=C([O-])/C=C\C(=O)O	–	–	Ratio IC50 [1]: 2870; IC50 ([2]; l6): 71700 nM; IC50 [3]: 25 nM
106 nM	CCn1c(=O)/c(=C/C=C2\Sc3ccccc3N2C)s/c1=C\c1sc2ccccc2[n+]1C	75	7980 nM	–
2020 nM	CCn1c(=O)/c(=C/N=c2\ccccn2C)s/c1=C\c1sc2ccc(F)cc2[n+]1C	16	31700 nM	–
430 nM	CCCCCCCCCCCCCCCCOP(=O)([O-])OCC[N+](C)(C)C [MILTEFOSINE]	–	–	IC50 [5]: 811 nM
–	CCn1c(=O)/c(=C/C=C2\Sc3ccccc3N2C)s/c1=C\c1sc2ccc(F)cc2[n+]1C.[Cl-]	–	–	Ratio IC50 [1]: > 15000; inhibition in vivo at 0.2 mg/kg [6]: 16.1%; IC50 ([2]; l6): > 174000 nM; IC50 [3]: 11 nM; inhibition in vivo at 50 mg/kg [4]: 31.4%; inhibition in vivo at 1.3 mg/kg [7]: 94.9%; inhibition in vivo at 4.1 mg/kg [8]: 97.2%; inhibition in vivo at 12.5 mg/kg [9]: 95.4%; IC50 [5]: 353 nM
255 nM	CCn1c(=O)/c(=C2\Sc3ccccc3N2C)s/c1=C\c1cccc[n+]1CC	450	115000 nM	–
–	C[C@@H]1[C@H](O)[C@@H](C)/C=C/C=C/C=C/C=C/C=C/C=C/C=C/[C@H](O[C@@H]2O[C@H](C)[C@@H](O)[C@H](N)[C@@H]2O)C[C@@H]2O[C@](O)(C[C@@H](O)C[C@@H](O)[C@H](O)CC[C@@H](O)C[C@@H](O)CC(=O)O[C@H]1C)C[C@H](O)[C@H]2C(=O)O [AMPHOTERICIN B]	–	–	inhibition in vivo at 1.5 mg/kg [10]: 95.5%; inhibition in vivo at 0.5 mg/kg [11]: 78.6%
–	CCn1c(=O)/c(=C/C=C2\Sc3ccccc3N2C)s/c1=C\c1sc2ccc(F)cc2[n+]1C.CS(=O)(=O)[O-]	–	–	Ratio IC50 [1]: 4225; IC50 ([2]; l6): 84500 nM; inhibition in vivo at 2 mg/kg [12]: 46.4%; IC50 [3]: 20 nM; inhibition in vivo at 50 mg/kg [13]: 28%
–	D-gluconic acid, 2,4:2',4'-O-[oxybis-oxidostibylidyne]bis-, trisodium salt, nonahydrate	–	–	inhibition [14]: 62%
118 nM	CCn1c(=O)/c(=C/N=c2\sc(C)cn2C)s/c1=C\c1sc2ccc(F)cc2[n+]1C	88	10400 nM	–
1040 nM	CCn1c(=O)/c(=C/C=c2\nc3c(o2)=CC=CN3C)s/c1=C\c1sc2ccc(F)cc2[n+]1C	27	28500 nM	–
21 nM	CCCCN1C=CC=c2o/c(=C/C=c3\s/c(=C\c4sc5ccccc5[n+]4CC)n(CCC)c3=O)nc21	99	2070 nM	–
